# Reference: ChEMBL document CHEMBL1811853, “Design and evaluation of 3-aminopyrazolopyridinone kinase inhibitors inspired by the natural product indirubin” (Bioorg Med Chem, 2011)
# Assays:
# [1] = target: MAP kinase-activated protein kinase 2 (Homo sapiens, UniProt P49137); test: Inhibition of MAPKAPK2 at 30 uM by microfluidic mobility shift assay
# How it was run: (§1)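 Single-concentration screen, singlicate, 30 uM final (diluted from 1 mM DMSO solutions), fluorescently tagged peptide substrate appropriate to each kinase, ATP at apparent Km for each protein. Phosphorylated and unphosphorylated peptides separated electrophoretically; conversion is the phosphorylated peak area over the sum of both peaks. No-inhibitor and no-ATP controls; H89 reference on each plate.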
# [2] = target: T1, Aurora kinase A (Homo sapiens) (UniProt O14965); test: Inhibition of AurA at 30 uM by microfluidic mobility shift assay; how it was run: as §1
# T1 sequence (whole entry): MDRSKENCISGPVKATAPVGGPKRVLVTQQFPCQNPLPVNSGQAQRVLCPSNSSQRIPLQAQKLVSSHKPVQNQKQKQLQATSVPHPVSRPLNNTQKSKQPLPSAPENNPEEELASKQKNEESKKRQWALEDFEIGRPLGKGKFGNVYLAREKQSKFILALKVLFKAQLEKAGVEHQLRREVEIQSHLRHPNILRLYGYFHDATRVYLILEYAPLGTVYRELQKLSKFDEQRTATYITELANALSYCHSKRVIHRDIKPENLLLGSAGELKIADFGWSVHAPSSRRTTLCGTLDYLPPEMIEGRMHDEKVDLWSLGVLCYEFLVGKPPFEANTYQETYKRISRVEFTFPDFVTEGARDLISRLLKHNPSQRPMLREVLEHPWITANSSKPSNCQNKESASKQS
# [3] = target: Ribosomal protein S6 kinase alpha-1 (Homo sapiens) (UniProt Q15418); test: Inhibition of RSK1 at 30 uM by microfluidic mobility shift assay; how it was run: as §1
# Chain of Ribosomal protein S6 kinase alpha-1 (Homo sapiens) (Q15418 whole entry): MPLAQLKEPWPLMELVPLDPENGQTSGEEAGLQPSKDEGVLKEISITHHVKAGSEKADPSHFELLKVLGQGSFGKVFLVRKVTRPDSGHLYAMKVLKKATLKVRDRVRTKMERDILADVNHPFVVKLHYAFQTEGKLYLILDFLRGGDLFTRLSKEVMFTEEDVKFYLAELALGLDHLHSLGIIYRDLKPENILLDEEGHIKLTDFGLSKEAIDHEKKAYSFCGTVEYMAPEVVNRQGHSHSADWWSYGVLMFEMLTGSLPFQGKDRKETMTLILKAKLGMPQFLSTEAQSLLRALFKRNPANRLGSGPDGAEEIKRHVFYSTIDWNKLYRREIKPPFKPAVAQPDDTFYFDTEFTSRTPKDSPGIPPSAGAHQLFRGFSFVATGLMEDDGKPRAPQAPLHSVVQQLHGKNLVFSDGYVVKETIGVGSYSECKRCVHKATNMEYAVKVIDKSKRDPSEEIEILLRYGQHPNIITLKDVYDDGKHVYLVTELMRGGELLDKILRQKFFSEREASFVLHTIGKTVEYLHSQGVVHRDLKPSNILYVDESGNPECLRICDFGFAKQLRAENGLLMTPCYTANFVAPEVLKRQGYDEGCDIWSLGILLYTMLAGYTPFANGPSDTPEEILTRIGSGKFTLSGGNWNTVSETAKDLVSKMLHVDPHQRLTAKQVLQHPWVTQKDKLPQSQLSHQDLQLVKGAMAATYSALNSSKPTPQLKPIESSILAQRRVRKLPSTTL
# [4] = target: Mitogen-activated protein kinase 3 (Homo sapiens) (UniProt P27361); test: Inhibition of ERK1 at 30 uM by microfluidic mobility shift assay; how it was run: as §1
# [5] = target: T2, Serine/threonine-protein kinase D2 (Homo sapiens) (UniProt Q9BZL6); test: Inhibition of PKD2 at 30 uM by microfluidic mobility shift assay; how it was run: as §1
# T2 sequence (whole entry): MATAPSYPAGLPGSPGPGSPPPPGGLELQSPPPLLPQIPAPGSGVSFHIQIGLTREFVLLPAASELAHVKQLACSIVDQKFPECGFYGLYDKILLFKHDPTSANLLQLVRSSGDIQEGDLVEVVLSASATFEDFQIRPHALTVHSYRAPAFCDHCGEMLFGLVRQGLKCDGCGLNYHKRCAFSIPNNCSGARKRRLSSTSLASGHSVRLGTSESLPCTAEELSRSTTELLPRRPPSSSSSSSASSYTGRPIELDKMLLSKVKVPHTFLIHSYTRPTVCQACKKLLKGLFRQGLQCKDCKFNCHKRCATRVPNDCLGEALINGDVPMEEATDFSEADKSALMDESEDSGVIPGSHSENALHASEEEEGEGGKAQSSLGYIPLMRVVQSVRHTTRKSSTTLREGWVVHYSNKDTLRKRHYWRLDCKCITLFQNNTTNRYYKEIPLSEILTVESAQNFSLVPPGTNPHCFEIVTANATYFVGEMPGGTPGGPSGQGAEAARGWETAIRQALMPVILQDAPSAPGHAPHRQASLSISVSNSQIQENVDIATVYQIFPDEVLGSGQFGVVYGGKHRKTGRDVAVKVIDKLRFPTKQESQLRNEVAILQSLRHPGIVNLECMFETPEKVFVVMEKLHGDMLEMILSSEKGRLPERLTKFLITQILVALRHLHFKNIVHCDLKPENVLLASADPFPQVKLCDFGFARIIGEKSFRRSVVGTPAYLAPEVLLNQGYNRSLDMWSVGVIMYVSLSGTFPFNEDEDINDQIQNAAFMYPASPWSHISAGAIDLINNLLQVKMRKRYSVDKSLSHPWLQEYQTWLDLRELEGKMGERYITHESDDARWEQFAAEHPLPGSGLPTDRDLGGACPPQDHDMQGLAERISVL
# [6] = target: T3, Serine/threonine-protein kinase Chk1 (Homo sapiens) (UniProt O14757); test: Inhibition of CHK1 at 30 uM by microfluidic mobility shift assay; how it was run: as §1
# T3 sequence (whole entry): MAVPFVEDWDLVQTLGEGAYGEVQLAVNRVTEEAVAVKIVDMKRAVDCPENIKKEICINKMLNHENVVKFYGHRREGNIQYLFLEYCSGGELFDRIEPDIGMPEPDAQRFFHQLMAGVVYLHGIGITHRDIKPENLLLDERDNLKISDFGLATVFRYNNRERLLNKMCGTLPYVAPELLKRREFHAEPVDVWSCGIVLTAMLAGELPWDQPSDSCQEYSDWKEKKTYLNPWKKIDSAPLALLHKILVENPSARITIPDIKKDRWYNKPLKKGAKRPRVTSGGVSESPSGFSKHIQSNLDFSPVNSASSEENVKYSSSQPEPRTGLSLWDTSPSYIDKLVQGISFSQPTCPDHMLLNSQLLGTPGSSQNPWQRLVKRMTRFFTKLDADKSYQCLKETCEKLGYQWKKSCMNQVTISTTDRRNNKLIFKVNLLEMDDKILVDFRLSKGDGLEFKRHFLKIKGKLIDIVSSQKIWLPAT
# [7] = target: Tyrosine-protein kinase Fyn (Homo sapiens, UniProt P06241); test: Inhibition of FYN at 30 uM by microfluidic mobility shift assay; how it was run: as §1
# Chain of Tyrosine-protein kinase Fyn (P06241 2-537 limits assumed): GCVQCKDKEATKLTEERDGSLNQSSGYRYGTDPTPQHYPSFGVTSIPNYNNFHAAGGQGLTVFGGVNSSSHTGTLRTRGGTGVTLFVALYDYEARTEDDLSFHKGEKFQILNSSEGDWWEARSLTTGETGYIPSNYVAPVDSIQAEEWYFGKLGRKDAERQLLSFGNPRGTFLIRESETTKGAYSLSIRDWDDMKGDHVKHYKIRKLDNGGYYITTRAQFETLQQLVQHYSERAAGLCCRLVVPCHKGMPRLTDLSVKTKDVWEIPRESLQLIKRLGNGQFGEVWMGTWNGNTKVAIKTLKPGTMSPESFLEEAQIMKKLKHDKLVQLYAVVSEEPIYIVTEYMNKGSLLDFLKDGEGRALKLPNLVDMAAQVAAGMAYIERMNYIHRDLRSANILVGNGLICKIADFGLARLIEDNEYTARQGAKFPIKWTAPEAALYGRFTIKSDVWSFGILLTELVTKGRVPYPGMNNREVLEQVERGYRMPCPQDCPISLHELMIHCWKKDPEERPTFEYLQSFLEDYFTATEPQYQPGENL
# [8] = target: Tyrosine-protein kinase Lyn (Homo sapiens, UniProt P07948); test: Inhibition of LYN at 30 uM by microfluidic mobility shift assay; how it was run: as §1
# Chain of Tyrosine-protein kinase Lyn (P07948 2-512 limits assumed): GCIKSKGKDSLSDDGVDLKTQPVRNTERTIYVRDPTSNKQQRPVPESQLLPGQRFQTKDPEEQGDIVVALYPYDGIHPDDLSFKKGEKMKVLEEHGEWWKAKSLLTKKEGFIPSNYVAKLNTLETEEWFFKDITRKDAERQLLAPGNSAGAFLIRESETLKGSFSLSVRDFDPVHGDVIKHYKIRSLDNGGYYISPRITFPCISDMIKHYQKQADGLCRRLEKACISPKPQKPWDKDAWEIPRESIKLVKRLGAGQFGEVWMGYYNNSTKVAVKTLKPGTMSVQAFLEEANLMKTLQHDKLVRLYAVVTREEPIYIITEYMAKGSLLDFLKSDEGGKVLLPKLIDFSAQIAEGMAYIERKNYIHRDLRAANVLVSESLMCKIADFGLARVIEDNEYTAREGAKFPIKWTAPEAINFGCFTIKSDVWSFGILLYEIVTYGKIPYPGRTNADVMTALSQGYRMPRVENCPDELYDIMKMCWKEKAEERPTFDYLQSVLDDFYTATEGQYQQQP
# [9] = target: Serine/threonine-protein kinase Chk2 (Homo sapiens, UniProt O96017); test: Inhibition of CHK2 at 30 uM by microfluidic mobility shift assay; how it was run: as §1
# Chain of Serine/threonine-protein kinase Chk2 (O96017 whole entry): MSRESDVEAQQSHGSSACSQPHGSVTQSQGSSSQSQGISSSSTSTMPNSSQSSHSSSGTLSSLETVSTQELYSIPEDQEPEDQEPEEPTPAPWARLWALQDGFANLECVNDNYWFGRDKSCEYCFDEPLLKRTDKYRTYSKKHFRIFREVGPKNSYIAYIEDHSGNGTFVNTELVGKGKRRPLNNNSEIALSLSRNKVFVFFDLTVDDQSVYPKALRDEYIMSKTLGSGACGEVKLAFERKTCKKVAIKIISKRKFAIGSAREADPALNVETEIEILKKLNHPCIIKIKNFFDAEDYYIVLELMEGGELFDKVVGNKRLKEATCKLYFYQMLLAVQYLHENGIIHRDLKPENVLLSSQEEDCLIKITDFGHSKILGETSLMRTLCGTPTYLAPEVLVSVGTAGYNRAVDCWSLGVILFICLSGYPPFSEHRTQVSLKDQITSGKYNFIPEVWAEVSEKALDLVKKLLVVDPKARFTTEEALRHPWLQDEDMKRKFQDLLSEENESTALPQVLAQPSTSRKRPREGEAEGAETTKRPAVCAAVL
# [10] = target: Tyrosine-protein kinase Lck (Homo sapiens, UniProt P06239); test: Inhibition of LCK at 30 uM by microfluidic mobility shift assay; how it was run: as §1
# Chain of Tyrosine-protein kinase Lck (P06239 2-509 limits assumed): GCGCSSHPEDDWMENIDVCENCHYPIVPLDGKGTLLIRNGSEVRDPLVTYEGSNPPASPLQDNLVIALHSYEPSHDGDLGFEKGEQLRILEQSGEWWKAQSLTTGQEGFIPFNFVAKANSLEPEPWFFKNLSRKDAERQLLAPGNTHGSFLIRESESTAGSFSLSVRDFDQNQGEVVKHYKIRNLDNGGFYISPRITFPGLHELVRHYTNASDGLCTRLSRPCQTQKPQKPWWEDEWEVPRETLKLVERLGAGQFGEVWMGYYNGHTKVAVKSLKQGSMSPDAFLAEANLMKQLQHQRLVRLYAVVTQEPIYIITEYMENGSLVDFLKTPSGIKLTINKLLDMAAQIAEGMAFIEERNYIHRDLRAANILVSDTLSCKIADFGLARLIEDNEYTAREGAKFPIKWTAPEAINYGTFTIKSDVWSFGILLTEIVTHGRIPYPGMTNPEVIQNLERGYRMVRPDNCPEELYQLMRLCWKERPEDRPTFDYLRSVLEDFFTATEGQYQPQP
# [11] = target: Glycogen synthase kinase-3 beta (Homo sapiens) (UniProt P49841); test: Inhibition of GSK3B at 30 uM by microfluidic mobility shift assay; how it was run: as §1
# [12] = target: Mitogen-activated protein kinase 1 (Homo sapiens) (UniProt P28482); test: Inhibition of ERK2 at 30 uM by microfluidic mobility shift assay; how it was run: as §1
# Chain of Mitogen-activated protein kinase 1 (Homo sapiens) (P28482 whole entry): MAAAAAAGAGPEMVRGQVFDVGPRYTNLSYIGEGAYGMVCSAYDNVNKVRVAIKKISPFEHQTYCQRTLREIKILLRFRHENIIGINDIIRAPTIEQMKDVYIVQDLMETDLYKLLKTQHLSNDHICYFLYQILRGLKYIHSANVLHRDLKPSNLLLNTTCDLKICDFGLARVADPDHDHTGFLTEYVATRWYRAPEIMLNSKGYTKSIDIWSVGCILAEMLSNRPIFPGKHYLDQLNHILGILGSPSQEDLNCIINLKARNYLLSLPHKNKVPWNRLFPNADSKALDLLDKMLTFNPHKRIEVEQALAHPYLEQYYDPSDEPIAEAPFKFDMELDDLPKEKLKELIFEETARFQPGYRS
# [13] = Inhibition of PKA at 30 uM by microfluidic mobility shift assay; how it was run: as §1
# [14] = target: RAC-beta serine/threonine-protein kinase (Homo sapiens) (UniProt P31751); test: Inhibition of AKT2 at 30 uM by microfluidic mobility shift assay; how it was run: as §1
# Chain of RAC-beta serine/threonine-protein kinase (Homo sapiens) (P31751 whole entry): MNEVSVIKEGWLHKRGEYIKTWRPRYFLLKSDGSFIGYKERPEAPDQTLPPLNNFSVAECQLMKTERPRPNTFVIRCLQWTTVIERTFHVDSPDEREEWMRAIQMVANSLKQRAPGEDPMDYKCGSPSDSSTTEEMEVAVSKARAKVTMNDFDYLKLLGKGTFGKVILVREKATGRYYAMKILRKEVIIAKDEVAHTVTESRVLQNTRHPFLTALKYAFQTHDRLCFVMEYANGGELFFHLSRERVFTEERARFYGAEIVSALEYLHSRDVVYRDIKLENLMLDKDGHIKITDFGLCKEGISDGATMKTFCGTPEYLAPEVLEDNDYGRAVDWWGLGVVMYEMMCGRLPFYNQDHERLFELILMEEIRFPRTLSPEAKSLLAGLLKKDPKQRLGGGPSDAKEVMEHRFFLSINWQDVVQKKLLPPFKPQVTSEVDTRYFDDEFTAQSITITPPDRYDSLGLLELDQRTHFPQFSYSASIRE
# [15] = target: Mitogen-activated protein kinase 14 (Homo sapiens, UniProt Q16539); test: Inhibition of p38alpha at 30 uM by microfluidic mobility shift assay; how it was run: as §1
# Chain of Mitogen-activated protein kinase 14 (Q16539 whole entry): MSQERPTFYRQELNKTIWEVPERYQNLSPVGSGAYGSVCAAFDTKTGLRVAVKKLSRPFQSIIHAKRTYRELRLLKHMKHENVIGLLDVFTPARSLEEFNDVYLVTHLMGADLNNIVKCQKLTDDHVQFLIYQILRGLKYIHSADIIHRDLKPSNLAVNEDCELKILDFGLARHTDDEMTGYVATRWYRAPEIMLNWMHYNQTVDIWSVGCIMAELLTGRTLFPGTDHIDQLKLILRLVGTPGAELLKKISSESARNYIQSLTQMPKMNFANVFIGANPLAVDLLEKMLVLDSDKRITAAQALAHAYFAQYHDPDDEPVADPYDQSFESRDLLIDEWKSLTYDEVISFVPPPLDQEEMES
# [16] = target: RAC-alpha serine/threonine-protein kinase (Homo sapiens) (UniProt P31749); test: Inhibition of AKT1 at 30 uM by microfluidic mobility shift assay; how it was run: as §1
# Chain of RAC-alpha serine/threonine-protein kinase (Homo sapiens) (P31749 whole entry): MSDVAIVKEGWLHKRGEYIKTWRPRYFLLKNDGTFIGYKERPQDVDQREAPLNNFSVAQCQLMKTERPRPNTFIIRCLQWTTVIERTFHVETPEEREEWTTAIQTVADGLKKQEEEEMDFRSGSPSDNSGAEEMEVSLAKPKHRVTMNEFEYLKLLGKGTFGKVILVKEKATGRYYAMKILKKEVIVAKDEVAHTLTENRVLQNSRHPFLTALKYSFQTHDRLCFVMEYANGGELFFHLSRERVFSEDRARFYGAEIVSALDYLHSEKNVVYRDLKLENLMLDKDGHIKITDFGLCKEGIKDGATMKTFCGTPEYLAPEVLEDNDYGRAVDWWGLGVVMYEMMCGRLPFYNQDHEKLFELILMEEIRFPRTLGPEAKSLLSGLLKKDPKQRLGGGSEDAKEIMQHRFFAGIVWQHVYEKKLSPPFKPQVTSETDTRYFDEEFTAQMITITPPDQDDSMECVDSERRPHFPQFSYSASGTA
# Chain of MAP kinase-activated protein kinase 2 (P49137 whole entry, looked up): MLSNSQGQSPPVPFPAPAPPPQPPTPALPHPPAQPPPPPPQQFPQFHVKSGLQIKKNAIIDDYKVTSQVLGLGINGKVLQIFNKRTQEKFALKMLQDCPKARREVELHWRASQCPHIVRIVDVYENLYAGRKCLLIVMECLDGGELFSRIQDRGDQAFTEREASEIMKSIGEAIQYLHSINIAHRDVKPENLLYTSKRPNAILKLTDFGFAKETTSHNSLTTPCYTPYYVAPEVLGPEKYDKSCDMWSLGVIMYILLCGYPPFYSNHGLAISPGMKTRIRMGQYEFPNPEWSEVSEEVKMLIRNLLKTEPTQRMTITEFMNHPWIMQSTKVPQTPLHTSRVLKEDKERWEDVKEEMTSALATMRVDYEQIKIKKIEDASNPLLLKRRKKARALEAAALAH
Structure (SMILES),inhibition [1] [%],inhibition [2] [%],inhibition [3] [%],inhibition [4] [%],inhibition [5] [%],inhibition [6] [%],inhibition [7] [%],inhibition [8] [%],inhibition [9] [%],inhibition [10] [%],inhibition [11] [%],inhibition [12] [%],inhibition [13] [%],inhibition [14] [%],inhibition [15] [%],inhibition [16] [%]
COc1ccc(S(=O)(=O)Nc2nn(C)c3cc(C)[nH]c(=O)c23)c(OC)c1,2,-9,-2,4,14,0,3,-1,6,-1,0,1,3,6,-4,10
COc1ccccc1-c1cc2nn(-c3ccccc3)c(N)c2c(=O)[nH]1,-1,7,3,21,20,3,77,86,16,72,3,13,6,0,68,15
Nc1n[nH]c2cc(-c3ccc(N4CCOCC4)cc3)[nH]c(=O)c12,55,51,16,9,15,29,62,63,38,44,41,-3,88,7,6,-1
COc1cccc(-c2cc3[nH]nc(N)c3c(=O)[nH]2)c1,56,49,20,20,17,13,42,49,52,48,58,15,48,2,10,4
Nc1c2c(=O)[nH]c(-c3ccccc3)cc2nn1-c1ccccn1,6,37,5,2,16,2,41,40,18,15,41,0,-3,0,7,10
COc1ccc(-c2cc3[nH]nc(N)c3c(=O)[nH]2)cc1,59,49,7,13,28,14,50,56,43,54,78,12,82,11,0,21

# The remaining lines, values ahead:
inhibition [1] [%],inhibition [2] [%],inhibition [3] [%],inhibition [4] [%],inhibition [5] [%],inhibition [6] [%],inhibition [7] [%],inhibition [8] [%],inhibition [9] [%],inhibition [10] [%],inhibition [11] [%],inhibition [12] [%],inhibition [13] [%],inhibition [14] [%],inhibition [15] [%],inhibition [16] [%],Structure (SMILES)
47,17,22,19,25,27,23,26,31,22,61,22,7,1,2,-5,COc1cccc(-c2cc3c(c(N)nn3C)c(=O)[nH]2)c1
11,9,-5,10,5,2,7,6,-1,9,17,5,3,3,-1,5,COC(=O)CCc1c(C)[nH]c(=O)c2c(N)nn(C)c12
6,15,-4,5,4,7,-1,6,-2,1,1,8,19,-3,1,6,COCCNc1nc(C)cc2c1c(N)nn2C
36,7,9,10,17,34,24,10,25,21,46,9,5,10,1,7,Cn1nc(N)c2c(=O)[nH]c(-c3ccccn3)cc21
2,10,-3,3,1,7,0,4,8,9,3,0,-3,-1,2,8,COCCNc1nc(-c2ccccc2)cc2c1c(N)nn2C
